The species named for series [1] is Felis catus. The series can be described thus: acetylcholine antagonist effect of compound on cat blood pressure at concentration 5.7*10e-7 in 10 min. The format is functional. The gist of the method:
(§1)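 Adult cats under ip α-chloralose (80 mg/kg) plus pentobarbitone (6 mg/kg), bilaterally vagotomized and artificially respired. Carotid blood pressure was recorded. An iv acetylcholine dose giving 70–80% of maximal vasodepressor response was used. After iv test drug, acetylcholine responses were checked at 1 min and then every 2–3 min and expressed as % of control. Doses were given in mol/kg, escalating after recovery.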

The species entered for series [2] is Felis catus. The series can be described thus: acetylcholine antagonist effect of compound on cat blood pressure at concentration 5.7*10e-8 in 3 min. The format is functional. Put shortly: as §1
The species entered for series [3] is Felis catus. The series can be described thus: acetylcholine antagonist effect of compound on cat blood pressure at concentration 5.7*10e-7 in 25 min. In kind it is functional. Put shortly: as §1
The species named for series [4] is Felis catus. The series can be described thus: acetylcholine antagonist effect of compound on cat blood pressure at concentration 5.7*10e-7 in 4 min. In kind it is functional. Put shortly:
as §1

For series [5], the species on record is Felis catus. The series can be described thus: acetylcholine antagonist effect of compound on cat blood pressure at concentration 5.7*10e-7 in 13 min. In kind it is functional. Put shortly: as §1
The species entered for series [6] is Felis catus. The series can be described thus: acetylcholine antagonist effect of compound on cat blood pressure at concentration 5.7*10e-7 in 1 min. In kind it is functional. Put shortly: as §1
Series [7] is filed under the species Felis catus. The series can be described thus: acetylcholine antagonist effect of compound on cat blood pressure at concentration 5.7*10e-8 in 5 min. In kind it is functional. Put shortly:
(§2)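 Adult cats anesthetized ip with α-chloralose (80 mg/kg) plus sodium pentobarbitone (6 mg/kg), bilaterally vagotomized, artificially respired. Carotid arterial pressure recorded. Drugs given iv via brachial vein. Acetylcholine dose giving 70-80% of maximal vasodepressor response used throughout. Test drug injected, acetylcholine response checked 1 min later, then every ~2-3 min. Value is % of control vasodepressor response to acetylcholine.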

The species named for series [8] is Felis catus. The series can be described thus: acetylcholine antagonist effect of compound on cat blood pressure at concentration 5.7*10e-7 in 21 min. The format is functional. The gist of the method:
as §1

For series [9], the species on record is Felis catus. The series can be described thus: acetylcholine antagonist effect of compound on cat blood pressure at concentration 5.7*10e-8 in 4 min. The format is functional. The gist of the method:
as §2

For series [10], the species on record is Felis catus. The series can be described thus: acetylcholine antagonist effect of compound on cat blood pressure at concentration 5.7*10e-8 in 9 min. In kind it is functional. Put shortly: as §2
The species named for series [11] is Felis catus. The series can be described thus: acetylcholine antagonist effect of compound on cat blood pressure at concentration 5.7*10e-7 in 6 min. The format is functional. Put shortly:
as §1

Series [12] deals with Felis catus. The series can be described thus: acetylcholine antagonist effect of compound on cat blood pressure at concentration 5.7*10e-8 mol/kg in 1 min. In kind it is functional. The gist of the method:
as §1

For series [13], the species on record is Felis catus. The series can be described thus: acetylcholine antagonist effect of compound on cat blood pressure at concentration 5.7*10e-7 in 17 min. In kind it is functional. The gist of the method: as §1
Series [14] is filed under the species Felis catus. The series can be described thus: acetylcholine antagonist effect of compound on cat blood pressure at concentration 5.7*10e-7 in 29 min. The format is functional. The gist of the method:
as §1

The species entered for series [15] is Felis catus. The series can be described thus: acetylcholine antagonist effect of compound on cat blood pressure at concentration 5.7*10e-7 in 37 min. In kind it is functional. The gist of the method:
as §1

Series [16] is filed under the species Felis catus. The series can be described thus: acetylcholine antagonist effect of compound on cat blood pressure at concentration 5.7*10e-7 in 3 min. The format is functional. The gist of the method:
as §1

The species named for series [17] is Felis catus. The series can be described thus: acetylcholine antagonist effect of compound on cat blood pressure at concentration 5.7*10e-7 in 27 min. The format is functional. Put shortly: as §1
A short description of series [18]: Half life period was measured at 7.4 pH from d[acid]/dt. Particulars: pH 7.4. In kind it is ADME. Put shortly:
(§3)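 Chemical hydrolysis in 0.5 M potassium phosphate, pH 7.4, 37 °C. Rate was followed by appearance of the acid product or loss of the quaternary salt. Where salt contained amine hydrochloride, initial concentration was taken from final acid after complete hydrolysis. Half-life was estimated from both where resolved.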

For series [19], the species on record is Felis catus. The series can be described thus: acetylcholine antagonist effect of compound on cat blood pressure at concentration 5.7*10e-7 in 12 min. The format is functional. The gist of the method: as §1
For series [20], the species on record is Felis catus. The series can be described thus: acetylcholine antagonist effect of compound on cat blood pressure at concentration 5.7*10e-7 in 15 min. In kind it is functional. The gist of the method: as §1
The species entered for series [21] is Felis catus. The series can be described thus: acetylcholine antagonist effect of compound on cat blood pressure at concentration 5.7*10e-7 in 22 min. The format is functional. Put shortly: as §1
For series [22], the species on record is Cavia porcellus. The series can be described thus: Anticholinergic activity was measured by the guinea pig ileum test. The format is functional. Particulars: read-out: pA2 (converted). Put shortly: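 Guinea pig whole ileum strips in McEwan's solution, gassed with O2/CO2 95:5, 37 °C organ bath, 1 g tension. Cumulative acetylcholine concentration-response curves were run to constancy, then repeated after 15–20 min equilibration with increasing antagonist concentrations. Mean curves gave dose ratios, from which competitive antagonism and pA2 were derived.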

The nature of series [23]: The hydrolytic kinetics expressed as Kobs was measured at 7.4 pH at 37 degree C. As to conditions: pH 7.4. In kind it is ADME. Put shortly: as §3
The species named for series [24] is Felis catus. The series can be described thus: acetylcholine antagonist effect of compound on cat blood pressure at concentration 5.7*10e-8 in 7 min. The format is functional. Put shortly:
as §2

The species entered for series [25] is Felis catus. The series can be described thus: acetylcholine antagonist effect of compound on cat blood pressure at concentration 5.7*10e-7 in 31 min. The format is functional. Put shortly:
as §1

Series [26] is filed under the species Felis catus. The series can be described thus: acetylcholine antagonist effect of compound on cat blood pressure at concentration 5.7*10e-7 in 18 min. In kind it is functional. The gist of the method:
as §1

With `C[N+]1(COC(=O)C(c2ccccc2)C2CCCC2)CCOCC1.[Cl-]` (configuration not stated), the Response is listed as 23% in series [1]; 45% in series [2]; 82% in series [3]; 0% in [4]; 50% in [5]; 0% in series [6]. For the same molecule, the Response is recorded as 90% in [7]; 73% in series [8]; 82% in series [9]; 100% in series [10]; 0% in series [11]; 0% in series [12]. For the same molecule, the Response in series [13] stood at 59%; in [14], 100%.
For the molecule `CC[N+](CC)(CC)COC(=O)C(c1ccccc1)C1CCCC1.[Cl-]` (configuration not stated), the Response in [15] is given as 100%; in series [16], 0%; in [2], 18%; in [17], 73%; in series [6], 0%; in series [7] it was 55%. In addition, the Response in [19] is reported as 18%; in series [20], 36%; in [21] it was 65%; in series [10] it was 100%; in series [11], 0%; in series [12] it was 0%. The Response came to 82% in series [24], 95% in series [25] and 55% in [26]. For the same molecule, the half-life (commonly how long it takes for the measured level to halve) in series [18] was 32 h. Besides, the Kb in series [22] is 7.94 nM. The K obs in [23] is 0.000361 min⁻¹.

These data come from ChEMBL document CHEMBL1121584, “Soft drugs. 3. A new class of anticholinergic agents” (J Med Chem, 1980).
